Fewer inactive variants are shown than the library holds.
B1: tRNA (parent)
chain: GUUCCGUUGGCGUAAUGGUAACGCGUCUCCCUCCUAAGGAGAAGACUGCGGGUUCGAGUCCCGUACGGAACG

Variants of: B1
Assay: yeast fitness relative to wild type (ratio to wild type); higher = fitter; tRNA-Arg(CCU), competitive growth, 37 C, YPD
Summary of the method: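 A pool of Saccharomyces cerevisiae strains, each with a tRNA-Arg(CCU) gene variant at the native genomic locus, was competed in YPD at 37°C for 24 hours across six parallel replicates. The variants had been chemically synthesised at a 3% per-site mutation rate over 69 sites, and gene amplicons before and after competition were read by 100-nucleotide paired-end sequencing. Darwinian fitness relative to wild type rested on changes in genotype frequencies. Genotypes required ≥ 100 starting reads, and estimates < 0.5 were set to 0.5.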

| Variant | yeast fitness |
| --- | --- |
| U2G C27U C46G | 0.564 |
| U2G A21G A57C | ≤ 0.5 |
| U2G A42U A70U | 0.539 |
| U2C U13A G18A A42G | ≤ 0.5 |
| U2G A40U C46G | ≤ 0.5 |
| U2G A15C A36C | 0.649 |
| U2G C29U C49G C55G G63C | ≤ 0.5 |
| U2G C33A G39C A69U | ≤ 0.5 |
| U2G C4A U8C U16C C61G | ≤ 0.5 |
| U2C U8G A14G U32G U35A | ≤ 0.5 |
| U2G A15G G17A C29G A40U C61U C66U | ≤ 0.5 |
| U2C U19G G68A | 0.559 |
| U2G C34U A40G C46A | ≤ 0.5 |
| U2G A20U C34A C55G C66A | ≤ 0.5 |
| U2G C27U A36G | 0.552 |
| U2G C46G A65U | 0.623 |
| U2G C31U A37C | 0.56 |
| U2G A40U C55U A69U | ≤ 0.5 |
| U2G C34U A36C C61A | ≤ 0.5 |
| U2C U19C | 0.897 |
| U2C U19G | 0.867 |
| U2G A14C A57U A69U | ≤ 0.5 |
| U2C U32A C46U | 0.603 |
| U2C U13C A20G U28C A40G | 0.679 |

| Variant | yeast fitness |
| --- | --- |
| U2G G6A A15U C62G | ≤ 0.5 |
| U2G C34G C46U G48C U54G | 0.709 |
| U2G C31G A42G A57U | ≤ 0.5 |
| U2G C4U A42G | 0.755 |
| U2C U19G C60A | 0.528 |
| U2G C30A U35G | 0.66 |
| U2G C34G G39C G41C G67C A70C | ≤ 0.5 |
| U2G C46A G58C C62U | ≤ 0.5 |
| U2G C27G A65U | ≤ 0.5 |
| U2G C4U A40C | 0.627 |
| U2C U16G C66A | ≤ 0.5 |
| U2G C22U A57U | ≤ 0.5 |
| U2G C4U A36U | 0.587 |
| U2G C24G C29G C31G A69C | ≤ 0.5 |
| U2G C4U G6C C31G | ≤ 0.5 |
| U2G A36U G67A G68C | ≤ 0.5 |
| U2G A14G A15U G25C C49U | ≤ 0.5 |
| U2C U26C A36G | ≤ 0.5 |
| U2G C5G C11G G56C C61G | ≤ 0.5 |
| U2G A15U U47A C62A | ≤ 0.5 |
| U2G A14U U28A | ≤ 0.5 |
| U2G A14G C29G A37U C62G C66U | ≤ 0.5 |
| U2G C24U A45C G48A G67A | ≤ 0.5 |
| U2G C4U G6C C49G | ≤ 0.5 |

| Variant | yeast fitness |
| --- | --- |
| U2G A69U | 0.743 |
| U2G A69G | 0.975 |
| U2G A69C | 0.93 |
| U2G C11A A14C C34A | ≤ 0.5 |
| U2G C33U G52A | ≤ 0.5 |
| U2G C33U A36U A43C | 0.688 |
| U2G C60G A69U | ≤ 0.5 |
| U2G A15C A43G | ≤ 0.5 |
| U2C U16A A70C | 0.676 |
| U2C U16C C27G | 0.669 |
| U2C U16A | 0.971 |
| U2G C27G C66U G67C A70G | ≤ 0.5 |
| U2C U35A G56A | 0.576 |
| U2G C4U U7G C11G A15C G18A U28C C55U | ≤ 0.5 |
| U2G C27G G52C | ≤ 0.5 |
| U2C U59C | 0.996 |
| U2G C22U C24G A37U | ≤ 0.5 |
| U2G A15G G17A G52C C66A | ≤ 0.5 |
| U2C U13C C22G C24U C61A | ≤ 0.5 |
| U2G C31G U35A A45U | ≤ 0.5 |
| U2C U8C C34A A42C G68C | ≤ 0.5 |
| U2G C11G C62U | 0.609 |
| U2G C24U | 0.786 |
| U2G A20U A43U | 0.594 |

| Variant | yeast fitness |
| --- | --- |
| U2G A21G | 0.917 |
| U2G A21U | 0.729 |
| U2G C5A C55G | 0.561 |
| U2G A15G G17A | ≤ 0.5 |
| U2G A42G C55U | ≤ 0.5 |
| U2G A21C A45G | 0.54 |
| U2G C31U G48C C62A | ≤ 0.5 |
| U2G A65U | 0.687 |
| U2G A65G | 1.11 |
| U2G A20U U32A C46G | ≤ 0.5 |
| U2C U54G | 0.657 |
| U2C U54C | 0.873 |
| U2G A37C | 0.585 |
| U2G C11G G12A A20U C30G C49G U53G | ≤ 0.5 |
| U2G C5A G12A C55G | ≤ 0.5 |
| U2G A20G | 0.901 |
| U2C U28A A70G | ≤ 0.5 |
| U2G A21C C22G | 0.541 |
| U2G A21C C22U | 0.575 |
| U2G C22U C24G G63A A69C | ≤ 0.5 |
| U2G C31U G48C | 0.6 |
| U2G A40C G41C A42U | ≤ 0.5 |
| U2G C27U C55U | ≤ 0.5 |
| U2G C55A C60G C62G | ≤ 0.5 |

| Variant | yeast fitness |
| --- | --- |
| U2G A21G U32C U59G C66U A70C | ≤ 0.5 |
| U2G C49G G50C A70C | ≤ 0.5 |
| U2C U13A G39C C60G A70U | 0.537 |
| U2G C24G C31U G67C | ≤ 0.5 |
| U2G C4U C61A C62U A65U | 0.521 |
| U2G C61U | 0.88 |
| U2G C4U C60A | ≤ 0.5 |
| U2G A42G | 0.866 |
| U2G C5A A43U | 0.68 |
| U2G C22G G41C G68A | 0.573 |
| U2G C22G C27G C30A U32G C55G | ≤ 0.5 |
| U2G A20C G44A A45G | 0.712 |
| U2C U8G C11U C24U A37U C66A | ≤ 0.5 |
| U2G C22G U26C C27G C30A U32G C55G | ≤ 0.5 |
| U2C U47G | 0.626 |
| U2C U47C | 0.977 |
| U2C U16C A36G C55U | ≤ 0.5 |
| U2G A37C C49U A70C | ≤ 0.5 |
| U2C U19C C49U A57C | ≤ 0.5 |
| U2G C24A C33U A40G G51C A57U | ≤ 0.5 |
| U2G C4U U13A G41A A45C C49A U54G C55G | ≤ 0.5 |
| U2G C33G G39C C55U | 0.523 |
| U2G A45U C49U C61G | ≤ 0.5 |
| U2G C4A U16C C61G G68C | ≤ 0.5 |

| Variant | yeast fitness |
| --- | --- |
| U2G C4A A37U C62G | ≤ 0.5 |
| U2C U8G C31G A42C G56A C61G | 0.507 |
| U2G C31U G50A C61G C66U A69U | ≤ 0.5 |
| U2G C24G A36G A42C C61U C62G | ≤ 0.5 |
| U2G C4G C31A A37C | ≤ 0.5 |
| U2G C49U G51C C55A | ≤ 0.5 |
| U2G A21U G67C | ≤ 0.5 |
| U2G A20C C33A | ≤ 0.5 |
| U2C U32A C61A A65G | ≤ 0.5 |
| U2G A37C C49G C62A | ≤ 0.5 |
| U2C U16G G51A | 0.588 |
| U2G A37C G51A | ≤ 0.5 |
| U2G C30U | 0.843 |
| U2G C30A | 0.709 |
| U2G A14G C62G A70U | ≤ 0.5 |
| U2C U26C C27G U28A A43U | ≤ 0.5 |
| U2G C11A C24A U26A G44C A70G | ≤ 0.5 |
| U2G A20G C22A A40C C46G G48A C49U G63A | ≤ 0.5 |
| U2G A20U G25C C49G A65C A70U | ≤ 0.5 |
| U2G C24G C49A | ≤ 0.5 |
| U2C U13C C22G U26A C31U A42C G50C | ≤ 0.5 |
| U2G C5A A36U | ≤ 0.5 |
| U2G A21G C61G | ≤ 0.5 |
| U2G A14U A20G C33G C61U A70C | ≤ 0.5 |

| Variant | yeast fitness |
| --- | --- |
| U2G A21C C22G A45G G51A | 0.697 |
| U2G C5A U19A C30G C55U G68C | ≤ 0.5 |
| U2G A14C A42C C49U A65G A70U | 0.533 |
| U2G C11U A45C U53G A69U | 0.544 |
| U2G C22U C24G A69U | 0.501 |
| U2G C22U C24G | 0.596 |
| U2G A45U C60U | 0.549 |
| U2G A36G A40U A43U G56C A57U | ≤ 0.5 |
| U2G C29G G50C A57U | ≤ 0.5 |
| U2G C4A A43U | 0.717 |
| U2C U8G A20G U32G U35A | ≤ 0.5 |
| U2G G6A A57G | 0.527 |
| U2G C22U C24G G51C C60U G67A | ≤ 0.5 |
| U2G C11G C30G | 0.614 |
| U2C U35C A69C | ≤ 0.5 |
| U2G A37C C61U G67A | ≤ 0.5 |
| U2G C31U U53A | ≤ 0.5 |
| U2C U35C U47C | 0.788 |
| U2G C24U G67C | 0.681 |
| U2G A36G A40U A43U | ≤ 0.5 |
| U2C U13C G44C G58A | 0.59 |
| U2G C5G A21C A43U G50A G52U A69C | ≤ 0.5 |
| U2G C5A G23A U28C U59C C60G | ≤ 0.5 |

Reference: the RNAGym collection of RNA variant scans (doi:10.1126/science.aae0568)
